Results: ChEMBL document CHEMBL1124475, “The thieno[3,2-c]pyridine and furo[3,2-c]pyridine rings: new pharmacophores with potential antipsychotic activity” (J Med Chem, 1989)
Calls of active or inactive are those of the source. The rule behind the calls is not given here.

Key:
[1] = target: T1, Serotonin 2 (5-HT2) receptor (Rattus norvegicus, UniProt P30994+P08909+P14842); assay: Ability to bind at serotonin 5-hydroxytryptamine 2 receptors of rat cortex by displacing [3H]spiperone
[2] = target: T2, Adrenergic receptor alpha-1 (Rattus norvegicus, UniProt P15823+P23944+P43140); assay: Ability to bind at alpha-1 adrenergic receptor by displacing [3H]WB-4101; assay type: protein assay
T2 sequence (P15823 whole entry): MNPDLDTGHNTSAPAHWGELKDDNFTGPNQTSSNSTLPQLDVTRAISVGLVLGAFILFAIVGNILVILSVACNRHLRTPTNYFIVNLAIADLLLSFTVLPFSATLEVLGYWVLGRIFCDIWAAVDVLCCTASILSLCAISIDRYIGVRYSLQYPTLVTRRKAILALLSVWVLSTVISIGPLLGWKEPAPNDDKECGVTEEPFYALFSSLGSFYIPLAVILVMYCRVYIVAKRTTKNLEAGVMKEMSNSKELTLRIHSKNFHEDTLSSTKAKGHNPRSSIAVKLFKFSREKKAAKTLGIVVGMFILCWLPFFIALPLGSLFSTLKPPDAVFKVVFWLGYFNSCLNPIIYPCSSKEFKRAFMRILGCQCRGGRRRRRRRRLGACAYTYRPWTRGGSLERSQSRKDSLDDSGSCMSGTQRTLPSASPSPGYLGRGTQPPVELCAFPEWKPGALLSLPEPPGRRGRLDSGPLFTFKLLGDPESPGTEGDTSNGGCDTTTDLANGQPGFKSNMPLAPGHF
T2 sequence (P23944 whole entry): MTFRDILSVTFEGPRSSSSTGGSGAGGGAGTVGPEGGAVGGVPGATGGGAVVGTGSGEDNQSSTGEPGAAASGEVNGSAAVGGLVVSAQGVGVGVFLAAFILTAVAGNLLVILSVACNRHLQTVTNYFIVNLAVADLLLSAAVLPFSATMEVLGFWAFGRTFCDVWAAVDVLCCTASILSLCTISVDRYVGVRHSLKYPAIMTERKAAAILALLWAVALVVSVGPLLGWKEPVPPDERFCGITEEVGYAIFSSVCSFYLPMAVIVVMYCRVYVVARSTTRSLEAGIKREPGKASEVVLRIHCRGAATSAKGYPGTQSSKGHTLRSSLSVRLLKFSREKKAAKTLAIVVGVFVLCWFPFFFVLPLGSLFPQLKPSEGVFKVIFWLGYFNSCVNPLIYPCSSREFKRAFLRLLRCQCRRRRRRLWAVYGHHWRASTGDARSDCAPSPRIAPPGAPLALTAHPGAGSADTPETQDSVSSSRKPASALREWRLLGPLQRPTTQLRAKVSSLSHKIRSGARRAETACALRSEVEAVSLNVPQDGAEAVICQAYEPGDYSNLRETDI
T2 sequence (P43140 whole entry): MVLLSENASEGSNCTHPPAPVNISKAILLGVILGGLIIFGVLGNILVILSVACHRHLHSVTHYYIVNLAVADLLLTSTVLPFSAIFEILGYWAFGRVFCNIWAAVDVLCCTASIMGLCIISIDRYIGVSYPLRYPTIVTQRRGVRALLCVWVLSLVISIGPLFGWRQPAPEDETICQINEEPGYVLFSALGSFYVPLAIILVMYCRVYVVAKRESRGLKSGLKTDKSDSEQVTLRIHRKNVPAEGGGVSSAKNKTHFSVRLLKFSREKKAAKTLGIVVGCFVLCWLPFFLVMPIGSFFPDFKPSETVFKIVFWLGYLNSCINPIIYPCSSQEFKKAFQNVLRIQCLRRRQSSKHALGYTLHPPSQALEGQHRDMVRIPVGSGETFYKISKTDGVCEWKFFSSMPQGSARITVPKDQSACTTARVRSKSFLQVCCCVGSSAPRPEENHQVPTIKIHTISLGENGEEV
Outline: (§1)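 Rat receptor radioligand displacement, five test-ligand concentrations used to calculate IC50, each assay in duplicate. Some compounds determined four times (in duplicate), with mean IC50 reported.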

Rattus norvegicus [3] = assay: Conditioned avoidance response (CAR) when administered perorally; assay type: functional; settings: po
[4] = target: T3, 5-hydroxytryptamine receptor 1A (Rattus norvegicus, UniProt P19327); assay: Ability to bind at serotonin 5-hydroxytryptamine 1A receptors of rat hippocampus by displacing [3H]8-OH-DPAT; assay type: tissue-based
T3 sequence (P19327 whole entry): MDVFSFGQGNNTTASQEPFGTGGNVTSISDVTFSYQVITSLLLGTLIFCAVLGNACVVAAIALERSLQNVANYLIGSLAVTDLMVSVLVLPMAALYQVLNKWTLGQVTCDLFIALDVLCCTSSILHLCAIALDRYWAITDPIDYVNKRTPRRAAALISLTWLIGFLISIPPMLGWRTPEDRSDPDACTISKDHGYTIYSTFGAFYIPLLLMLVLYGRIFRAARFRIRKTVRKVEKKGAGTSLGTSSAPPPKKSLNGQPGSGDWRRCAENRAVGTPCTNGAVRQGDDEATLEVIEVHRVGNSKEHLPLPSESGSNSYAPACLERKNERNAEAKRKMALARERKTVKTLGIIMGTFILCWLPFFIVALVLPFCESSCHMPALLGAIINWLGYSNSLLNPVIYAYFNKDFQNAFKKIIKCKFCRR
Outline: as §1

D(2) dopamine receptor [5] = target: T4, D(2) dopamine receptor (Rattus norvegicus, UniProt P61169); assay: Ability to bind at Dopamine receptor D2 of rat corpus striatum by displacing [3H]spiperone
T4 sequence (P61169 whole entry): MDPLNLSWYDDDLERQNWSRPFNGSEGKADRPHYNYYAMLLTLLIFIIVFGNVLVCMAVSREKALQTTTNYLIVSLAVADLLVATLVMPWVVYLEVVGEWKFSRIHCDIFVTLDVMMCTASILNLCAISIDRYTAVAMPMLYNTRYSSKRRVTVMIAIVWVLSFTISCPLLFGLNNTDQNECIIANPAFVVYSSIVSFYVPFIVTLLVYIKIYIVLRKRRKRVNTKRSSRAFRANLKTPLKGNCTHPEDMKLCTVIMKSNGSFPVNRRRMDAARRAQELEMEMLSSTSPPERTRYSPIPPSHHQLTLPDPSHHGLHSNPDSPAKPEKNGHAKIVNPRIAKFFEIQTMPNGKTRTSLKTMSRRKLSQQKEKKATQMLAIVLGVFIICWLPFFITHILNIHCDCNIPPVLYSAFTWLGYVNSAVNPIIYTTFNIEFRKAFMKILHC
Outline: as §1

Rattus norvegicus [6] = assay: Blockade of Sidman-avoidance activity in rats when administered perorally; assay type: functional
Outline: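 Rats trained in once-daily Sidman sessions until stable; non-learners after 3 days replaced. Twelve rats dosed 30 min before session. Each rat compared with mean of its previous three drug-free days by paired t test. Testing continued to minimally effective dose; maximum usually 100 mg/kg. MED is mean over 12 animals.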

Rattus norvegicus [7] = assay: Induction of catalepsy in rats when administered perorally and maximum dose examined was 4 times the ED50 value established in CAR; Inactive; assay type: functional, organism-based
Rattus norvegicus [8] = assay: Blockade of apomorphine-induced stereotypy in rats when administered perorally; assay type: functional; settings: po
Mus musculus = assay: Blockade of apomorphine-induced climbing in mice when administered perorally; IA Inactive; assay type: functional, organism-based
Outline: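 Male mice habituated 30 min in individual cages, then dosed orally (distilled H2O or 0.5% Methocel suspension, 10 mL/kg) or vehicle. Apomorphine 1.5 mg/kg sc given 30 min later. Climbing scored at 10, 20, 30 min post-apomorphine. At least five animals per dose, maximum 100 mg/kg.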

[9] = target: Serotonin 1 (5-HT1) receptor (Rattus norvegicus, UniProt P28564+P30940+P19327+P28565); assay: Ability to bind at 5-hydroxytryptamine 1 receptor of rat hippocampus by displacing [3H]5-HT; assay type: tissue-based
Outline: as §1

[10] = target: T2, Adrenergic receptor alpha-1; assay: Ability to bind at Alpha-1 adrenergic receptor by displacing [3H]WB-4101; assay type: protein assay
D(2) dopamine receptor [11] = target: T4, D(2) dopamine receptor; assay: Ability to bind at dopamine receptor D2 of rat corpus striatum by displacing [3H]spiperone
[12] = target: T1, Serotonin 2 (5-HT2) receptor; assay: Ability to bind at 5-hydroxytryptamine 2 receptor of rat cortex by displacing [3H]spiperone
[13] = target: T3, 5-hydroxytryptamine receptor 1A; assay: Ability to bind at 5-hydroxytryptamine 1A receptor of rat hippocampus by displacing [3H]8-OH-DPAT; assay type: tissue-based
Outline: as §1

SMILES	IC50 [1]	ED50 (Rattus norvegicus [3])	IC50 [4]	IC50 (D(2) dopamine receptor [5])	IC50 [9]	IC50 (D(2) dopamine receptor [11])	further results
Cl.OC(CCCN1CCN(c2nccc3occc23)CC1)c1ccc(F)cc1 (configuration not stated)	55.2 nM	3.1 mg/kg	12.4 nM	339 nM			IC50 [2]: 23.8 nM
Cl.O=C1CCCC(=O)N1CCCCN1CCN(c2nccc3sccc23)CC1	19.1 nM	5.4 mg/kg	2.5 nM				MED (Rattus norvegicus [6]; po): 20 mg/kg; ED50 (Rattus norvegicus [7]): inactive; ED50 (Rattus norvegicus [8]): 55.6 mg/kg; MED50 (Mus musculus): inactive
Cc1cc2c(N3CCN(CCCC(O)c4ccc(F)cc4)CC3)nccc2o1.Cl (configuration not stated)		23.2 mg/kg	6.2 nM				
Cl.Cn1ccc2c(N3CCN(CCCCN4C(=O)CC(C)(C)CC4=O)CC3)nccc21		67.2 mg/kg		> 1000 nM			
Cl.O=C1CSCC(=O)N1CCCCN1CCN(c2nccc3occc23)CC1		35.8 mg/kg		> 1000 nM			
CC1CC(=O)N(CCCCN2CCN(c3nccc4sccc34)CC2)C(=O)C1.Cl	4.2 nM	2.9 mg/kg	1.3 nM	663 nM	8.8 nM		ED50 (Rattus norvegicus [7]): inactive; ED50 (Rattus norvegicus [8]): 39.5 mg/kg; MED50 (Mus musculus): inactive
Cl.O=C1c2ccccc2C(=O)N1CCCCN1CCN(c2nccc3sccc23)CC1	2.8 nM	38.9 mg/kg	2.7 nM	306 nM	5.3 nM		IC50 [2]: 0.69 nM
Cc1cc2c(N3CCN(CCCCN4C(=O)CC(C)(C)CC4=O)CC3)nccc2o1.Cl		13.8 mg/kg	4.9 nM	708 nM			
CC1(C)CC(=O)N(CCCCN2CCN(c3nccc4sc(Br)cc34)CC2)C(=O)C1.Cl	70.9 nM	65.3 mg/kg		228 nM	3.7 nM		IC50 [2]: 27.2 nM
O=C1CSCC(=O)N1CCCCN1CCN(c2nccc3sccc23)CC1	6.7 nM	31.9 mg/kg	1.15 nM	608 nM			IC50 [2]: 1.1 nM
Cl.O=C1SC2(CCCC2)C(=O)N1CCCCN1CCN(c2nccc3occc23)CC1		9.2 mg/kg				331 nM	IC50 [10]: 23.5 nM
Cl.O=C1SC2(CCCC2)C(=O)N1CCCCN1CCN(c2nccc3sc(Br)cc23)CC1		> 100 mg/kg			25.3 nM	440 nM	IC50 [12]: 116 nM
Cl.Cn1ccc2c(N3CCN(CCCCN4C(=O)SC5(CCCC5)C4=O)CC3)nccc21		59.5 mg/kg				517 nM	IC50 [13]: 246 nM
CC1(C)CC(=O)N(CCCCN2CCN(c3nccc4occc34)CC2)C(=O)C1.Cl		4.2 mg/kg				626 nM	IC50 [10]: 47 nM; IC50 [13]: 8.64 nM
Cl.O=C1c2ccccc2S(=O)(=O)N1CCCCN1CCN(c2nccc3sccc23)CC1	5.7 nM	> 62.5 mg/kg	0.68 nM	320 nM	2.3 nM		IC50 [2]: 1.2 nM
Cc1cc2c(N3CCN(CCCCN4C(=O)SC5(CCCC5)C4=O)CC3)nccc2o1.Cl		28.4 mg/kg				751 nM	IC50 [10]: 27.5 nM; IC50 [13]: 2.2 nM
Cl.O=C1SC2(CCCC2)C(=O)N1CCCCN1CCN(c2nccc3sccc23)CC1		11.6 mg/kg			8.1 nM	88.3 nM	IC50 [10]: 30.5 nM; MED50 (Rattus norvegicus [6]): 5 mg/kg; IC50 [12]: 3.9 nM; ED50 (Rattus norvegicus [8]): 35.2 mg/kg
Cl.Cn1ccc2c(N3CCN(CCCCN4C(=O)COCC4=O)CC3)nccc21		> 100 mg/kg		> 1000 nM			
Cc1cc2c(N3CCN(CCCCN4C(=O)SC5(CCCC5)C4=O)CC3)nccc2s1.Cl		35.4 mg/kg			3.6 nM	279 nM	IC50 [12]: 43.4 nM
